Measurements published in ChEMBL document CHEMBL1255566, “Rigid analogues of the α2-adrenergic blocker atipamezole: small changes, big consequences” (J Med Chem, 2010).

Tests used:
[1] = target: T1, Alpha-1B adrenergic receptor (Homo sapiens, UniProt P35368); test: Displacement of [3H]-prazosin from human adrenergic alpha-1b receptor expressed in CHO cells after 120 mins by liquid scintillation counting; format: cell-based
T1 sequence (P35368 whole entry): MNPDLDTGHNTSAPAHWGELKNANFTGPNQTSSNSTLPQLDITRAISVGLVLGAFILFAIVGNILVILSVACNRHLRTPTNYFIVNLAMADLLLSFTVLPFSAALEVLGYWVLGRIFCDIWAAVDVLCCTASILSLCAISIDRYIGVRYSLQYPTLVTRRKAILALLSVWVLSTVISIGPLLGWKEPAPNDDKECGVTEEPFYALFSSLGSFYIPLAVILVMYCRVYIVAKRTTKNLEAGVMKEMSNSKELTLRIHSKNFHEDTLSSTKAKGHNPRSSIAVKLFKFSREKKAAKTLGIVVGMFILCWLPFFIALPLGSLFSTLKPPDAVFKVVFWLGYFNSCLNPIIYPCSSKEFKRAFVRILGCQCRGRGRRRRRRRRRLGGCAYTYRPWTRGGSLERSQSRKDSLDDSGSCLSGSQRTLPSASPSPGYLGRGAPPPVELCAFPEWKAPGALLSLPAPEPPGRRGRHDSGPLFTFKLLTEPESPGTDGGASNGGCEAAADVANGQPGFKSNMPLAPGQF
Method in brief: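 Competition binding at human α1b receptors stably expressed in CHO cells. Affinity values are means ± SEM of at least two experiments, each in duplicate.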

[2] = target: T2, Alpha-2A adrenergic receptor (Homo sapiens, UniProt P08913); test: Displacement of [3H]-RX821002 from human adrenergic alpha2A receptor expressed in rat C6 cells after 120 mins by liquid scintillation counting; format: cell-based
T2 sequence (P08913 whole entry): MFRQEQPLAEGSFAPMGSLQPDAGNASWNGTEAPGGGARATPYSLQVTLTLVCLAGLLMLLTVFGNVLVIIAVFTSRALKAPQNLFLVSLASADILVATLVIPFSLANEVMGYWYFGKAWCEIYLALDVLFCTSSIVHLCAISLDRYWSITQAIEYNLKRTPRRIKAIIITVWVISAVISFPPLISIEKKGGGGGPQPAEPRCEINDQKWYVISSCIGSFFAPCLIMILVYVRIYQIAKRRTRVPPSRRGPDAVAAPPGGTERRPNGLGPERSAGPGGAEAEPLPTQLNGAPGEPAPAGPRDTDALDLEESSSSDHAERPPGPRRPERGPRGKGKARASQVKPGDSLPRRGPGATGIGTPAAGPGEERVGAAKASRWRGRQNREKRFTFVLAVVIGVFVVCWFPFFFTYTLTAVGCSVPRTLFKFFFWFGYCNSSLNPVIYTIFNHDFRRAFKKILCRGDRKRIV
Method in brief: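 Competition binding at human α2A receptors expressed in C6 glial cells. Affinity values are means ± SEM of at least two experiments, each in duplicate.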

[3] = target: T3, Alpha-2B adrenergic receptor (Homo sapiens, UniProt P18089); test: Displacement of [3H]-RX821002 from human adrenergic alpha2B receptor expressed in rat C6 cells after 120 mins by liquid scintillation counting; format: cell-based
T3 sequence (P18089 whole entry): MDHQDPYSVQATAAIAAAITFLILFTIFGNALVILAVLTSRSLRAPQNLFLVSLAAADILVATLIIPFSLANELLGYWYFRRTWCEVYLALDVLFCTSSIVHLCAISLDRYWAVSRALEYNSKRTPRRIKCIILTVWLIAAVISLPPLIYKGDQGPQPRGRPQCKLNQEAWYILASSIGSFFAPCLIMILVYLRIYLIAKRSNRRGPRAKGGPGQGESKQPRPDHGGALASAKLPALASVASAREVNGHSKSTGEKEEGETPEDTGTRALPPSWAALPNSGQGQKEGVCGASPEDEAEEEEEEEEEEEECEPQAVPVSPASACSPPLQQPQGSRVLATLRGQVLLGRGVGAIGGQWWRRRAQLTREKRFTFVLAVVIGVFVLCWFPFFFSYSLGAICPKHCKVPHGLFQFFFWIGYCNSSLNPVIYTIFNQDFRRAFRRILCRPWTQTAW

[4] = target: T4, Alpha-2C adrenergic receptor (Homo sapiens, UniProt P18825); test: Displacement of [3H]-RX821002 from human adrenergic Alpha-2C receptor expressed in rat C6 cells after 120 mins by liquid scintillation counting; format: cell-based
T4 sequence (P18825 whole entry): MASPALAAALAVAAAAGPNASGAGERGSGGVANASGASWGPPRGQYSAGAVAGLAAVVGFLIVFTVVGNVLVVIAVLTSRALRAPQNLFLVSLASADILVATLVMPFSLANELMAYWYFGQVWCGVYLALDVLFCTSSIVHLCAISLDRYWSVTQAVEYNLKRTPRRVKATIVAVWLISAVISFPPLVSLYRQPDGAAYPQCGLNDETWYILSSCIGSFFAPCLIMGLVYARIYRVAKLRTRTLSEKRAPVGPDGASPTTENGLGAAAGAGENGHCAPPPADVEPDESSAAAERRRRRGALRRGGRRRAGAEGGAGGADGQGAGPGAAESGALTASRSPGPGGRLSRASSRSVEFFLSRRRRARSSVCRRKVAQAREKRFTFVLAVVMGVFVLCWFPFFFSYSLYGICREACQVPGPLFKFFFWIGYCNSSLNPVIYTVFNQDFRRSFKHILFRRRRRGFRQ

Mus musculus [5] = test: Antihypothermic activity in ip dosed NMRI mouse assessed as inhibition of guanabenz-induced hypothermia administered 5 mins before guanabenz challenge measured after 25 mins; format: functional
Method in brief: (§1)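 Mice got the compound by intraperitoneal injection or oral gavage before guanabenz challenge, and reversal of guanabenz-induced hypothermia was scored. Five animals were tested per dose. ED50 is the dose giving an inhibitory effect in 50% of guanabenz-treated animals, with 95% confidence limits.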

Mus musculus [6] = test: Antihypothermic activity in po dosed NMRI mouse assessed as inhibition of guanabenz-induced hypothermia administered 35 mins before guanabenz challenge measured after 25 mins; format: functional; method in brief: as §1
Mus musculus [7] = test: Ratio of ED50 for santihypothermic activity in po dosed NMRI mouse to ED50 for antihypothermic activity in ip dosed NMRI mouse; format: functional
Method in brief: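 Guanabenz-induced hypothermia in mice, five animals per dose. ED50 (the dose inhibiting hypothermia in 50% of guanabenz-treated animals) was obtained after oral gavage and after intraperitoneal injection, and the ratio po/ip was then calculated.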

Mus musculus [8] = test: Increase of normetanephrine level in NMRI mouse cortex at 0.16 to 10 mg/kg, ip after 1 hr microwave irradiation; format: functional; settings: dose mg/kg 0.16-10; route intraperitoneal
Method in brief: (§2)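 Single intraperitoneal dose; mice were killed by head-focused microwave irradiation 1 h later. Frontal cortex normetanephrine, an extracellular noradrenaline metabolite, was measured and expressed as increase relative to control animals, giving dose-response data across 0.16 to 10 mg/kg.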

Rattus norvegicus [9] = test: Cardiotoxicity in pithed Sprague-Dawley rat assessed as increase of diastolic pressure at > 0.63 ug/kg, iv; format: toxicity, organism-based; settings: in vivo, 0.00063 mg/kg
Rattus norvegicus [10] = test: Cardiotoxicity in pithed Sprague-Dawley rat assessed as increase of diastolic pressure at 2.5 ug/kg, iv in presence of prazosin; format: toxicity, organism-based; settings: in vivo, 0.0025 mg/kg
Rattus norvegicus [11] = test: Cardiotoxicity in pithed Sprague-Dawley rat assessed as increase of diastolic pressure at 2.5 ug/kg, iv in presence of rauwolscine; format: toxicity, organism-based; settings: in vivo, 0.0025 mg/kg
Rattus norvegicus [12] = test: Cardiotoxicity in anesthetized Sprague-Dawley rat assessed as increase of diastolic pressure at up to 0.16 ug/kg, iv; format: toxicity, organism-based; settings: in vivo, 0.00016 mg/kg
Rattus norvegicus [13] = test: Cardiotoxicity in anesthetized Sprague-Dawley rat assessed as increase of diastolic pressure at 10 ug/kg, iv; format: toxicity, organism-based; settings: in vivo, 0.01 mg/kg
[14] = target: T5, Alpha-2A adrenergic receptor (Homo sapiens) (UniProt P08913); test: Antagonist activity at human adrenergic alpha2A receptor expressed in CHO cells assessed as inhibition of adrenaline-induced [35S]GTPgammaS binding after 30 mins by scintillation counting; format: functional, cell-based
T5 sequence (whole entry): T2 sequence (P08913 whole entry)
Method in brief: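 Inhibition of adrenaline-stimulated [35S]GTPγS binding in CHO cells expressing human α2A receptors. Compounds were also run alone to check for any stimulation of [35S]GTPγS binding. Antagonist potency is reported as pKB, taken as the potency that inhibits 50% of adrenaline-induced binding.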

Mus musculus [15] = test: Increase of normetanephrine level in ip dosed NMRI mouse cortex after 1 hr microwave irradiation; format: functional, organism-based; method in brief: as §2
Mus musculus [16] = test: Increase of normetanephrine level in NMRI mouse cortex at 10 mg/kg, ip after 1 hr microwave irradiation; format: functional; settings: route intraperitoneal; method in brief: as §2
[17] = Mus musculus, NMRI, ip, read-out: ED50
[18] = Mus musculus, NMRI, po, read-out: ED50

| Ki [1] | Ki [2] | Ki [3] | Ki [4] | pKb [14] | SMILES | ED50 (Mus musculus [5]) | ED50 (Mus musculus [6]) | Ratio ED50 (Mus musculus [7]) | Activity (Mus musculus [8]) | Activity (Rattus norvegicus [9]) | Activity (Rattus norvegicus [10]) | Activity (Rattus norvegicus [11]) | Activity (Rattus norvegicus [12]) | Activity (Rattus norvegicus [13]) | Activity (Mus musculus [15]) | ED50 (Mus musculus [5]; [17]) | ED50 (Mus musculus [6]; [18]) | Activity (Mus musculus [16]) |
| --- | --- | --- | --- | --- | --- | --- | --- | --- | --- | --- | --- | --- | --- | --- | --- | --- | --- | --- |
| 3.55 nM | 0.0794 nM | 0.275 nM | 0.263 nM |  | c1ccc2c(c1)C[C@]1(c3cnc[nH]3)C[C@H]21 (stereo in doubt; (+)-1) | 0.02 mg/kg | 0.07 mg/kg | 3.5 | 3096% | Toxic | Toxic | Non-toxic | Non-toxic | 26 mmHg |  |  |  |  |
|  |  |  |  | 9.64 | c1ccc2c(c1)C[C@]1(c3c[nH]cn3)C[C@H]21 (stereo in doubt; (+)-1) |  |  |  |  |  |  |  |  |  | Dose-dependent effect |  |  |  |
| 39.8 nM | 0.447 nM | 0.912 nM | 2.82 nM | 8.66 | C[C@]12CC1(c1c[nH]cn1)Cc1ccccc12 (single isomer, unassigned) |  |  | 11 |  |  |  |  |  |  |  | 0.06 mg/kg | 0.66 mg/kg |  |
| 40.7 nM | 0.513 nM | 1.62 nM | 1.26 nM | 8.91 | CC[C@H]1c2ccccc2[C@H]2C[C@]21c1c[nH]cn1 (relative stereo) |  |  | 1.3 |  |  |  |  |  |  |  | 0.03 mg/kg | 0.04 mg/kg |  |
|  |  |  |  | 8.05 | CCC1(c2c[nH]cn2)Cc2ccccc2C1 [ATIPAMEZOLE] |  |  | 10.3 |  |  |  |  |  |  |  | 0.19 mg/kg | 1.95 mg/kg | 258% |
| 2090 nM | 7.24 nM | 6.76 nM | 13.8 nM | 7.84 | CCC1(c2c[nH]cn2)Cc2ccc(F)cc2C1 (configuration not stated) [FIPAMEZOLE] |  |  | 4 |  |  |  |  |  |  |  | 0.47 mg/kg | 1.87 mg/kg | 247% |
| 39.8 nM | 3.31 nM | 9.77 nM | 10.2 nM | 8.36 | CCO[C@H]1c2ccccc2[C@H]2C[C@]21c1c[nH]cn1 (relative stereo) |  |  | 0.2 |  |  |  |  |  |  |  | 0.16 mg/kg | 0.03 mg/kg |  |
|  |  |  |  |  | CNCCCN1c2ccccc2CCc2ccccc21 [DESIPRAMINE] |  |  |  |  |  |  |  |  |  |  |  |  | 223% |
| 3.55 nM | 0.407 nM | 0.347 nM | 0.437 nM | 9.24 | CCC[C@H]1[C@@H]2c3ccccc3C[C@]12c1c[nH]cn1 |  |  | 3.3 |  |  |  |  |  |  |  | 0.1 mg/kg | 0.33 mg/kg |  |
